Activity calls are given as the source filed them. No cut-off for these calls is given here.
Key:
[1] = target: Phosphatidylinositol 4,5-bisphosphate 3-kinase catalytic subunit gamma isoform (Homo sapiens, UniProt P48736); assay: Binding affinity to human PI3Kgamma diluted 30 fold and equilibrate for 6 hrs by scan-kinetic platform assay
Method in brief: (§1)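 scanKINETIC format on PI3Kα and PI3Kγ. […] Arm C: equilibrated 1 h. Arm B: equilibrated 1 h, diluted 30-fold, then re-equilibrated. Arm D: diluted immediately, then equilibrated. Kd compared with and without the dilution step to judge reversibility.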

[2] = Inhibition of PI3K in human HeLa cells assessed as reduction in EGF-stimulated AKT phosphorylation at S473 preincubated for 10 mins followed by EGF stimulation measured after 5 mins by Western blot analysis; type: cell-based
Method in brief: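 HeLa cells were serum-starved overnight, pretreated with compound for 10 min, then stimulated with 10 ng mL-1 EGF for 5 min. Lysis was in boiling SDS sample buffer, with protein quantified at 660 nm. Equal protein was resolved by SDS-PAGE and Western blotted for pEGFR Tyr1068, pAKT Ser473/Thr308, and pERK1/2 Thr202/Tyr204 with total proteins and GAPDH, detected by ECL.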

[3] = target: PI3-kinase p110-alpha/p85-alpha (Homo sapiens) (UniProt P27986+P42336); assay: Binding affinity to PI3Kalpha/p85alpha (unknown origin) assessed as covalent modification at Lys802 residue at 4 uM after 2 mins by tandem MS/MS method; type: protein-complex assay
Method in brief: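 Recombinant PI3Kα (p110α/p85α) at 2 μM mixed with 4 μM inhibitor in 10 mM HEPES pH 7.5, 100 mM NaCl, 5% DMSO. Timepoints quenched by unfolding in ice-cold 2 M guanidine-HCl/3% formic acid, snap-frozen in liquid N2, stored at −80 °C. Analysed by LC-MS/MS; mass shift of the modified peptide read out.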

[4] = target: T1, Aurora kinase A (Homo sapiens) (UniProt O14965); assay: Binding affinity to human AURKA at 1 uM after 1 hr by KINOMEscan assay
T1 sequence (whole entry): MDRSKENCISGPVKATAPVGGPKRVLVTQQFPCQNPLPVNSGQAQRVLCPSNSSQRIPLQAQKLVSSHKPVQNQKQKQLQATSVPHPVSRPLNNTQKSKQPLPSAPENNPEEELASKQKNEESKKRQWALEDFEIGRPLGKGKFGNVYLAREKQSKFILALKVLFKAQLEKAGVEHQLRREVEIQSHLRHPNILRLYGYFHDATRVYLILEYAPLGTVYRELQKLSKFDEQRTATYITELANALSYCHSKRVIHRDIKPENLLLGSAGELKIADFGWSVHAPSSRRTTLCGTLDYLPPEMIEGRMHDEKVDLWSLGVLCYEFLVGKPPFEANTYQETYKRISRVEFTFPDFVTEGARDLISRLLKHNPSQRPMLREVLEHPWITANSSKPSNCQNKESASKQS

[5] = target: Phosphatidylinositol 4,5-bisphosphate 3-kinase catalytic subunit beta isoform (Homo sapiens, UniProt P42338); assay: Binding affinity to human PI3Kbeta after 1 hr by KINOMEscan assay
[6] = target: Serine/threonine-protein kinase mTOR (Homo sapiens, UniProt P42345); assay: Binding affinity to human mTOR after 1 hr by KINOMEscan assay
[7] = target: T2, Phosphatidylinositol 4,5-bisphosphate 3-kinase catalytic subunit delta isoform (Homo sapiens, UniProt O00329); assay: Binding affinity to human PI3Kdelta after 1 hr by KINOMEscan assay
T2 sequence (O00329 whole entry): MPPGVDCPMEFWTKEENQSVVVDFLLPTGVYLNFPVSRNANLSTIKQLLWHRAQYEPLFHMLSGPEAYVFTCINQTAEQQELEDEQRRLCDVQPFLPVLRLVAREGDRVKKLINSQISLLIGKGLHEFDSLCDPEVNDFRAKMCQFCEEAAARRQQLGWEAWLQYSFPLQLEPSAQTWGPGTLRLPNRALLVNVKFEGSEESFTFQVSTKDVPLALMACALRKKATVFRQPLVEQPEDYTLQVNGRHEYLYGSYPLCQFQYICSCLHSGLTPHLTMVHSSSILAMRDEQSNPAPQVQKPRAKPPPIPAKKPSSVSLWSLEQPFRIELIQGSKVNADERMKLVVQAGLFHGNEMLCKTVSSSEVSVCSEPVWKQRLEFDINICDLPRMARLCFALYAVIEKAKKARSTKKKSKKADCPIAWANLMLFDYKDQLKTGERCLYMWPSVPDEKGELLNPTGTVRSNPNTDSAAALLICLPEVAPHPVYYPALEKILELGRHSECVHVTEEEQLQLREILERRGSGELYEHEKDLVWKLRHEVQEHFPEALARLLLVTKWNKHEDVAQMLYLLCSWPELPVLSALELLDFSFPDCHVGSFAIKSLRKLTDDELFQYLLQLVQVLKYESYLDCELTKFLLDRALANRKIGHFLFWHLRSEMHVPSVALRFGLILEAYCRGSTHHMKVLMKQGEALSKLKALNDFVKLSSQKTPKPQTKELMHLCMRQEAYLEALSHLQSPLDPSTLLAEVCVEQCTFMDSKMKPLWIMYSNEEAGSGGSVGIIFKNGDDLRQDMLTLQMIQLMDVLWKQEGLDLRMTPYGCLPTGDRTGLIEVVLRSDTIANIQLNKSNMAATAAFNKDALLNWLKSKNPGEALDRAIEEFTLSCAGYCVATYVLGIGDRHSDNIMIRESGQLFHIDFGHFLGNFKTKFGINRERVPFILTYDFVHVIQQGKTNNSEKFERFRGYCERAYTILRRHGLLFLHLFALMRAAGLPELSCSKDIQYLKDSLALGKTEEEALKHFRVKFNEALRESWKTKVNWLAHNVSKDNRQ

[8] = target: Tyrosine-protein kinase Lck (Homo sapiens, UniProt P06239); assay: Binding affinity to human LCK after 1 hr by KINOMEscan assay
[9] = target: Phosphatidylinositol 4,5-bisphosphate 3-kinase catalytic subunit alpha isoform (Homo sapiens, UniProt P42336); assay: Binding affinity to human PI3Kalpha diluted 30 fold and equilibrate for 6 hrs by scan-kinetic platform assay; method in brief: as §1
[10] = target: Mitogen-activated protein kinase 8 (Homo sapiens) (UniProt P45983); assay: Binding affinity to human JNK1 at 1 uM after 1 hr by KINOMEscan assay
[11] = target: Mitogen-activated protein kinase 10 (Homo sapiens) (UniProt P53779); assay: Binding affinity to human JNK3 at 1 uM after 1 hr by KINOMEscan assay
Chain of Mitogen-activated protein kinase 10 (Homo sapiens) (P53779 whole entry): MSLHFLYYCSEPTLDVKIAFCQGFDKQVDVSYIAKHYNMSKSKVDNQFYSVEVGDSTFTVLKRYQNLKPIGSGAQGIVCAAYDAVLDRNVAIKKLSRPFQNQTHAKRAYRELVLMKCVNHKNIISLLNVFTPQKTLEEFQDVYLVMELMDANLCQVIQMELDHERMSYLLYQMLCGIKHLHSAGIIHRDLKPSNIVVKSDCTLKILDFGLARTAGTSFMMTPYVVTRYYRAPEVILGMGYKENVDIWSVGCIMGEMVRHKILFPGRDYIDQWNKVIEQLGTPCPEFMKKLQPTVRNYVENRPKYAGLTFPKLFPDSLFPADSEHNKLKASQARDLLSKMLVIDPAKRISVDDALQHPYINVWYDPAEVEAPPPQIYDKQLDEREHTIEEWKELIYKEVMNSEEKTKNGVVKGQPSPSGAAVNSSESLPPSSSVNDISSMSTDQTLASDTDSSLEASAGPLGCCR

Chain of Phosphatidylinositol 4,5-bisphosphate 3-kinase catalytic subunit gamma isoform (P48736 whole entry, canonical isoform): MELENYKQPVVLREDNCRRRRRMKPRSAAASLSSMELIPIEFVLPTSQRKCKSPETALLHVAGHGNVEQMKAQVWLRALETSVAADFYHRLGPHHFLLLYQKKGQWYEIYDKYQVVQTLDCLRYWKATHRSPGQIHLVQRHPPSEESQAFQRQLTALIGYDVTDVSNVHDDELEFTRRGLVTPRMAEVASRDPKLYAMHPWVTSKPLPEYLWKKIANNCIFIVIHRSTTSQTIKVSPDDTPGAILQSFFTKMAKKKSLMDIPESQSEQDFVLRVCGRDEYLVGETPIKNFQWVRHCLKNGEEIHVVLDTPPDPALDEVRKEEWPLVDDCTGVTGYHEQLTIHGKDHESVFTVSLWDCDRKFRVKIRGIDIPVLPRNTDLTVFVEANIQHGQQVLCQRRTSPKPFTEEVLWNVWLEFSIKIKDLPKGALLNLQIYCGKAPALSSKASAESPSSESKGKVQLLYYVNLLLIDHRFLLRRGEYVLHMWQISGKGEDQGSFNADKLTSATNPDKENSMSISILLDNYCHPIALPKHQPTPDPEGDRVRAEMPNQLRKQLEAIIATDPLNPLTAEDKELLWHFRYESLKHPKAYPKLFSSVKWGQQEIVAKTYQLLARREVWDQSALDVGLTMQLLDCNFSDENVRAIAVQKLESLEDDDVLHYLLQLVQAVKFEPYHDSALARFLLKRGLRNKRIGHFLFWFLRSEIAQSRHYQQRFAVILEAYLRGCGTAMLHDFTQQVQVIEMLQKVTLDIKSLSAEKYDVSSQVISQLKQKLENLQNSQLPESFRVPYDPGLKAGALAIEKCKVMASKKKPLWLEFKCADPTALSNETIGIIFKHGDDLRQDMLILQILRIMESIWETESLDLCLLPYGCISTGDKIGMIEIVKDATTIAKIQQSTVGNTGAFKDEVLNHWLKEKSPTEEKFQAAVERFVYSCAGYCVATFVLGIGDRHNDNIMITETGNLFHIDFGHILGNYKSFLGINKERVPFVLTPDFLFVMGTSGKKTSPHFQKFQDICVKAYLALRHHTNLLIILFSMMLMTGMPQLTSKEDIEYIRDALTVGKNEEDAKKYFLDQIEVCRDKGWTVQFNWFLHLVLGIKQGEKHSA
Chain of Phosphatidylinositol 4,5-bisphosphate 3-kinase catalytic subunit beta isoform (P42338 whole entry, canonical isoform): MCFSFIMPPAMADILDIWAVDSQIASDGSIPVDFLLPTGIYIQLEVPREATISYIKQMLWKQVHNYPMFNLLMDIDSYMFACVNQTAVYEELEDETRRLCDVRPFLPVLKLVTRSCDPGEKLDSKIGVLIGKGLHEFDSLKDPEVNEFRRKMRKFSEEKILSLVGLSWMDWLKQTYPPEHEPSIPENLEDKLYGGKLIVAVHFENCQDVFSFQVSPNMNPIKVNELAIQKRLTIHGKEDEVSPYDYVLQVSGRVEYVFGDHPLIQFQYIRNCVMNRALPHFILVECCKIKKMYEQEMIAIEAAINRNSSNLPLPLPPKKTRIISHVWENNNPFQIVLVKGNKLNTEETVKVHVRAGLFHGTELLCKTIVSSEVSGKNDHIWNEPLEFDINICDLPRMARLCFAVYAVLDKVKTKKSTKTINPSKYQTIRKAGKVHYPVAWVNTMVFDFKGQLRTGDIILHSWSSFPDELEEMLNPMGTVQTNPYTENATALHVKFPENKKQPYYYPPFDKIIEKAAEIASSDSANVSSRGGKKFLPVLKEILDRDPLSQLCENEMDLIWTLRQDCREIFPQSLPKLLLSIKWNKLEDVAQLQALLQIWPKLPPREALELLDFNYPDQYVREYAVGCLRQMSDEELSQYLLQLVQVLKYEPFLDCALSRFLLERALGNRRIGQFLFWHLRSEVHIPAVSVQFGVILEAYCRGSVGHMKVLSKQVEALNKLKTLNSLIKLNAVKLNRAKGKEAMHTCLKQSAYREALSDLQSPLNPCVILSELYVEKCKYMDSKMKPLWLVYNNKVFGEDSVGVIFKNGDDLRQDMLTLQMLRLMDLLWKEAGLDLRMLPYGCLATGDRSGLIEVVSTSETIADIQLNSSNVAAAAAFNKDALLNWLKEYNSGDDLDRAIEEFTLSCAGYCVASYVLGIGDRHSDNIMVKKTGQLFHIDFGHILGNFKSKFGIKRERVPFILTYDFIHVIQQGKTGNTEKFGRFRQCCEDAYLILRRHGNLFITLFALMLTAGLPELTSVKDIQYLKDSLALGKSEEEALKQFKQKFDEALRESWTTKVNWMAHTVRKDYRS
Chain of Tyrosine-protein kinase Lck (P06239 whole entry, canonical isoform): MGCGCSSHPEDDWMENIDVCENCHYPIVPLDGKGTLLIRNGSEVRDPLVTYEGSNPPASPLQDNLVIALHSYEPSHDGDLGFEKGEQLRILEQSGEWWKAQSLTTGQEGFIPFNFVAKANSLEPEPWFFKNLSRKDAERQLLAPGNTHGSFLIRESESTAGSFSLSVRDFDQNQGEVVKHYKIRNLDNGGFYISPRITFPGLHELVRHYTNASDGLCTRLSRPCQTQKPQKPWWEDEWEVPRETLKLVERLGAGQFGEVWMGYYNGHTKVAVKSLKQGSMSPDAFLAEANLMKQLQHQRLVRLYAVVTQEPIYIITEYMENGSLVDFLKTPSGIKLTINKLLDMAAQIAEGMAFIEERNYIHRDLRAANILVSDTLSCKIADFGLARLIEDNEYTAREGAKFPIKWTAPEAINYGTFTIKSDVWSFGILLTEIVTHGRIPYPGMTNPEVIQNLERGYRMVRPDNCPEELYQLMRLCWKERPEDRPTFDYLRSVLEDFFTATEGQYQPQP
Chain of Mitogen-activated protein kinase 8 (Homo sapiens) (P45983 whole entry): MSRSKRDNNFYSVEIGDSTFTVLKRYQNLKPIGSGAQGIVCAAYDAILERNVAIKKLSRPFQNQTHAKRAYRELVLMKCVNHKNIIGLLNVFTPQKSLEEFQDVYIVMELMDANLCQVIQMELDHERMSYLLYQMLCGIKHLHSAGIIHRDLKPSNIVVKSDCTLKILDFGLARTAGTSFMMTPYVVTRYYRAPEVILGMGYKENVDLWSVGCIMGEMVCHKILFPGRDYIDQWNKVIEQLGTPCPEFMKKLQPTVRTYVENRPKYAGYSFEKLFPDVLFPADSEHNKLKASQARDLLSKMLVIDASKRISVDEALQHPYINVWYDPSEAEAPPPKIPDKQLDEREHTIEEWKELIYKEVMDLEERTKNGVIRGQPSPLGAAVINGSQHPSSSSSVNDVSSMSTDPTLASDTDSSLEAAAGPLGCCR
Chain of Phosphatidylinositol 4,5-bisphosphate 3-kinase catalytic subunit alpha isoform (P42336 whole entry, canonical isoform): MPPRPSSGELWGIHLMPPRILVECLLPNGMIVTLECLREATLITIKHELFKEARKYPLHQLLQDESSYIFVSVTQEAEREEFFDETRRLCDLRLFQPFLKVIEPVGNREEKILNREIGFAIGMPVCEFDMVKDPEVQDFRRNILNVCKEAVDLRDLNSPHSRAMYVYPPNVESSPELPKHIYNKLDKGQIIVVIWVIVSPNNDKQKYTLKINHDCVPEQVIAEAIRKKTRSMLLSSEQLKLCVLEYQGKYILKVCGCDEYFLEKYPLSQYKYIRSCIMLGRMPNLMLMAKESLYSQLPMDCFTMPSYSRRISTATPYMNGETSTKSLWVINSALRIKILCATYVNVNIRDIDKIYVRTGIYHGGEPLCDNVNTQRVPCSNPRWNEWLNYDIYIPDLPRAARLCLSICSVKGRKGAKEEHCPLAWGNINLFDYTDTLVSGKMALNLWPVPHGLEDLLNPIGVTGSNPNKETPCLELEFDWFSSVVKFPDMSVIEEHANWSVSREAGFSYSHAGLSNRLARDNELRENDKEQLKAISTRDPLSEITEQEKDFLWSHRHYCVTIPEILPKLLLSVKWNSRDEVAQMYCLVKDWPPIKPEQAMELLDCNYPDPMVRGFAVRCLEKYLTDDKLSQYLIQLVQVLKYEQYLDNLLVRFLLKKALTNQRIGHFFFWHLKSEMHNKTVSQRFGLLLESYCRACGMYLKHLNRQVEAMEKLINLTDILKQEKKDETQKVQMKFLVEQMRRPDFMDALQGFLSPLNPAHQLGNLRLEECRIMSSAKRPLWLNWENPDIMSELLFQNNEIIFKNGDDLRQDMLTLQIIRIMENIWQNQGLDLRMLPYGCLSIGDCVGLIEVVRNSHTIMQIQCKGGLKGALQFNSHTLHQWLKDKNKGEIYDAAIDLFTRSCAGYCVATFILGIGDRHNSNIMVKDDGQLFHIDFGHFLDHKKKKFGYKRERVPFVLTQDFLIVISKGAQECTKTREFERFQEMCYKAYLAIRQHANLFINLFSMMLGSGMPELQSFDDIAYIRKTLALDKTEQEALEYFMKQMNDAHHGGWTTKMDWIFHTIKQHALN

Kd [1]: 80 to 100 nM
IC50 [2]: 3 nM
Activity [3]: Active
Activity [4]: Active
Kd [5]: 5.7 nM
Kd [6]: 10 nM
Kd [7]: 4.9 nM
Kd [8]: 4600 nM
Kd [9]: 18 to 20 nM
Activity [10]: Active
Activity [11]: Active
SMILES: CO/C=C/C(=O)c1cc2c3c(c(N)cc(NC(=O)C(C)C)c3n1)N=C2
